Measurements reported in ChEMBL document CHEMBL1158989, “Synthesis and evaluation of hydroxylated flavones and related compounds as potential inhibitors of the protein-tyrosine kinase p56lck” (J Nat Prod, 1991).
≈ marks a conversion by molar mass, not a printed value.

Assay: Inhibition of bovine thymus p56LCK-catalyzed phosphorylation of angiotensin 1 by SDS-PAGE
Set-up: species or system Bos taurus
Summary of the method: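 p56lck partially purified from bovine thymus (DEAE-cellulose, heparin-agarose, butyl-agarose chromatography). Substrate angiotensin I 1.2 mM with [γ-32P]ATP 50 μM. Reactions held 8% DMSO as inhibitor carrier; DMSO-only controls. Inhibitors tested at seven concentrations, 0.8 to 800 μg/ml. IC50 read graphically as half-maximal inhibition relative to DMSO controls.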

IC50 | Structure (SMILES)
7.7 µg/mL (≈ 25.8 µM) | COc1cc(-c2cc(=O)c3ccccc3o2)cc(OC)c1O
4 µg/mL (≈ 14.8 µM) | O=c1cc(-c2ccc(O)cc2)oc2cc(O)cc(O)c12 [APIGENIN]
4 µg/mL (≈ 15.7 µM) | O=c1cc(-c2cccc(O)c2)oc2ccc(O)cc12
80 µg/mL (≈ 315 µM) | O=c1cc(-c2ccccc2)oc2c(O)c(O)ccc12 [7,8-DIHYDROXYFLAVONE]
4 µg/mL (≈ 15.7 µM) | O=c1cc(-c2ccc(O)cc2)oc2cccc(O)c12
4 µg/mL (≈ 14 µM) | O=c1c(O)c(-c2ccc(O)c(O)c2)oc2cc(O)ccc12 [FISETIN]
30 µg/mL (≈ 99.3 µM) | O=c1c(O)c(-c2cc(O)cc(O)c2)oc2cc(O)cc(O)c12
5 µg/mL (≈ 19.7 µM) | O=c1cc(-c2ccccc2)oc2cc(O)cc(O)c12 [CHRYSIN]
120 µg/mL (≈ 504 µM) | O=c1cc(-c2ccc(O)cc2)oc2ccccc12
43 µg/mL (≈ 169 µM) | O=c1cc(-c2ccc(O)cc2)oc2cc(O)ccc12
80 µg/mL (≈ 281 µM) | COc1cc(O)c2c(=O)cc(-c3ccc(O)cc3)oc2c1 [GENKWANIN]
80 µg/mL (≈ 315 µM) | O=c1cc(-c2cccc(O)c2)oc2cccc(O)c12
> 800 µg/mL | O=c1cc(-c2ccc(OCc3ccccc3)cc2)oc2cccc(O)c12
48 µg/mL (≈ 178 µM) | O=c1cc(-c2cccc(O)c2)oc2c(O)c(O)ccc12
80 µg/mL (≈ 336 µM) | O=c1cc(-c2ccccc2)oc2cc(O)ccc12 [7-HYDROXYFLAVONE]
664 µg/mL (≈ 1930 µM) | O=c1cc(-c2ccc(OCc3ccccc3)cc2)oc2cc(O)ccc12
10 µg/mL (≈ 39.3 µM) | O=c1cc(-c2cccc(O)c2)oc2cc(O)ccc12
80 µg/mL (≈ 296 µM) | O=c1c(O)c(-c2ccccc2)oc2cc(O)cc(O)c12 [GALANGIN]

More lines, now with the values behind:

Structure (SMILES) | IC50
COc1cc(-c2cc(=O)c3ccc(O)c(O)c3o2)cc(OC)c1O[Si](C)(C)C(C)(C)C | 40 µg/mL (≈ 90 µM)
COc1cc(-c2cc(=O)c3cc(O)ccc3o2)cc(OC)c1OC | 20 µg/mL (≈ 60.9 µM)
O=c1cc(-c2ccc(O)cc2)oc2ccc(O)cc12 | 30 µg/mL (≈ 118 µM)
COc1cc(-c2cc(=O)c3cc(O)ccc3o2)cc(OC)c1O | 41 µg/mL (≈ 130 µM)
COc1ccc2oc(-c3cc(OC)c(OC)c(OC)c3)cc(=O)c2c1 | > 800 µg/mL
O=c1cc(-c2ccc(O)c(O)c2)oc2cc(O)cc(O)c12 [LUTEOLIN] | 10 µg/mL (≈ 34.9 µM)
COc1cc(-c2oc3cc(O)cc(O)c3c(=O)c2O)cc(OC)c1O [SYRINGETIN] | 24 µg/mL (≈ 69.3 µM)
COc1cc(-c2cc(=O)c3ccc(O)cc3o2)cc(OC)c1O | 400 µg/mL (≈ 1270 µM)
COc1cc(-c2cc(=O)c3cc(O)ccc3o2)cc(OC)c1O[Si](C)(C)C(C)(C)C | 160 µg/mL (≈ 373 µM)
COc1cc(-c2cc(=O)c3ccc(O)cc3o2)cc(OC)c1OC | > 800 µg/mL
CC(C)(C)[Si](C)(C)Oc1ccc(-c2cc(=O)c3ccc(O)cc3o2)cc1 | 360 µg/mL (≈ 977 µM)
COc1cc(-c2cc(=O)c3ccc(OC(C)=O)c(OC(C)=O)c3o2)cc(OC)c1O[Si](C)(C)C(C)(C)C | > 800 µg/mL
COc1cc(-c2cc(=O)c3ccc(OC(C)=O)cc3o2)cc(OC)c1O[Si](C)(C)C(C)(C)C | > 800 µg/mL
COc1cc(-c2cc(=O)c3ccc(O)cc3o2)cc(OC)c1O[Si](C)(C)C(C)(C)C | 656 µg/mL (≈ 1530 µM)
COc1cc(-c2cc(=O)c3ccc(OC(C)=O)cc3o2)cc(OC)c1O | > 800 µg/mL
COc1ccc2c(=O)cc(-c3cc(OC)c(OC)c(OC)c3)oc2c1 | > 800 µg/mL
CC(C)(C)[Si](C)(C)Oc1ccc(-c2cc(=O)c3cc(O)ccc3o2)cc1 | 44 µg/mL (≈ 119 µM)
COc1cc(-c2cc(=O)c3ccc(O)c(O)c3o2)cc(OC)c1OC | 136 µg/mL (≈ 395 µM)
O=c1c(O)c(-c2ccc(O)c(O)c2)oc2cc(O)cc(O)c12 [QUERCETIN] | 4 µg/mL (≈ 13.2 µM)
